This assay has as its system Platelet. Nature of the assay: Inhibition of ADP-induced human platelet aggregation. In kind it is functional, cell-based. In a few lines: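 Human PRP from fasted, medication-free healthy male volunteers: citrated blood (0.38% final) spun at 800 rpm for 10 min; PPP from a 2500 rpm, 10 min spin. Compounds in DMSO (0.01% final) preincubated 2 min at 37 °C before ADP activation. Born turbidimetry; maximum curve height read, % inhibition versus vehicle; IC50 from linear regression of % inhibition against concentration.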
Take `CC(C)(C(=O)O)N1CCC(Nc2nc(-c3ccc(C(=N)N)cc3)cs2)CC1`: the IC50 is > 10000 nM. On to `N=C(N)c1ccc(-c2csc(N(CCC(=O)O)C3CCN(CC(=O)O)CC3)n2)cc1`, for which half-maximal inhibition (IC50) required 46 nM.

In the case of `N=C(N)c1ccc(-c2csc(N(Cc3ccccc3)C3CCN(CC(=O)O)CC3)n2)cc1`, the IC50 is 230 nM.

As for `N=C(N)c1ccc(-c2csc(NC3CCN(CCC(=O)O)CC3)n2)cc1`, the IC50 came out at 1800 nM. With `N=C(N)c1ccc(-c2csc(NC3CCN(CC(=O)O)CC3)n2)cc1` the figure was 42 nM; with `N=C(N)c1ccc(-c2csc(NC3CCN(C(C(=O)O)c4ccccc4Cl)CC3)n2)cc1` (stereo not drawn), 6000 nM; with `N=C(N)c1ccc(-c2csc(NC3CCN(C(C(=O)O)c4ccccc4)CC3)n2)cc1` (stereo not drawn), 65 nM.

For the molecule `CN(c1nc(-c2ccc(C(=N)N)cc2)cs1)C1CCN(CC(=O)O)CC1`, the IC50 amounted to 160 nM. With `N=C(N)c1ccc(-c2csc(N(CCCC(=O)O)C3CCN(CC(=O)O)CC3)n2)cc1`, the IC50 is 96 nM. The molecule `N=C(N)c1ccc(-c2csc(N(CC(=O)O)C3CCN(CC(=O)O)CC3)n2)cc1` registered an IC50 of 170 nM. In turn, `N=C(N)c1ccc(-c2csc(NC3CCN(C(CC(=O)O)C(=O)O)CC3)n2)cc1` (stereo not drawn) displayed an IC50 of 85 nM. Turning to `CC(C(=O)O)N1CCC(Nc2nc(-c3ccc(C(=N)N)cc3)cs2)CC1` (stereo not drawn), the midpoint of inhibition, the IC50, lay at 250 nM. In turn, `CCc1ccccc1Nc1nc(-c2cccnc2)cs1` yielded an IC50 of 1350 nM. Then `CCc1cccc(CC)c1Nc1nc(-c2cccnc2)cs1`, with 2190 nM; and `Fc1ccccc1Nc1nc(-c2cccnc2)cs1`, with 484 nM; and `c1cncc(-c2csc(Nc3cccc4ccccc34)n2)c1`, with 2890 nM. With `Nc1nc(-c2cccnc2)c[s+]1[O-]` (stereo not drawn) the figure was 1410 nM; with `Cc1ccc(Nc2nc(-c3cccnc3)cs2)cc1`, 2000 nM.

As a reminder, the IC50 is the midpoint of a concentration-inhibition curve. Low readings indicate greater potency, high ones weaker potency.

Source of the values: ChEMBL document CHEMBL1147895, “Novel synthetic approach to N-aryl-4-(3-pyridyl)thiazol-2-amine and analogues using HMCM-41 as catalyst, and their biological evaluation as human platelet aggregation inhibitors” (Eur J Med Chem, 2007).
